Data: ChEMBL document CHEMBL1140708, “Synthesis and in vivo evaluation of halogenated N,N-dimethyl-2-(2'-amino-4'-hydroxymethylphenylthio)benzylamine derivatives as PET serotonin transporter ligands” (J Med Chem, 2008)
Each block holds one compound with its values, some of them ahead of it.

Assays:
[1] = biological target: Sodium-dependent dopamine transporter (Homo sapiens, UniProt Q01959); assay: Displacement of [125I]RTI-55 from human DAT expressed in MDCK cells; format: cell-based
Procedure, shortened: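 MDCK cells stably expressing hDAT, grown to confluency in DMEM with 10% FBS and Geneticin, harvested in PBS/0.53 mM EDTA. Membranes (30–70 µg protein) were incubated 1 h at room temperature with 2.0 nM [125I]RTI-55 in 42 mM sodium phosphate/320 mM sucrose, pH 7.4. Competitor: 12 concentrations, 10^-13 to 10^-5 M, in triplicate. Filtered through PEI-soaked GF/B filters; Ki averaged over ≥2 assays.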

[2] = species on record: Homo sapiens; assay: Selectivity for human DAT to human SERT
Procedure, shortened: (§1)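 Ratio of Ki at hDAT or hNET to Ki at hSERT. Ki values come from competition binding on transfected cell membranes: [125I]RTI-55 (MDCK-hDAT), [3H]nisoxetine (HEK-hNET) or [3H]citalopram (HEK-hSERT); 12 competitor concentrations from 10^-13 to 10^-5 M.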

[3] = Partition coefficient, log P at pH 7.4; format: physicochemical; settings: octanol/water
Procedure, shortened: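 Each 11C-labelled radiotracer was partitioned between 1-octanol and 0.02 M phosphate buffer at pH 7.4.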

[4] = species on record: Homo sapiens; assay: Selectivity for human NET to human SERT; procedure, shortened: as §1
[5] = biological target: Sodium-dependent serotonin transporter (Homo sapiens, UniProt P31645); assay: Displacement of [3H]citalopram from human SERT expressed in HEK293 cells; format: cell-based
Sequence of Sodium-dependent serotonin transporter (P31645 whole entry): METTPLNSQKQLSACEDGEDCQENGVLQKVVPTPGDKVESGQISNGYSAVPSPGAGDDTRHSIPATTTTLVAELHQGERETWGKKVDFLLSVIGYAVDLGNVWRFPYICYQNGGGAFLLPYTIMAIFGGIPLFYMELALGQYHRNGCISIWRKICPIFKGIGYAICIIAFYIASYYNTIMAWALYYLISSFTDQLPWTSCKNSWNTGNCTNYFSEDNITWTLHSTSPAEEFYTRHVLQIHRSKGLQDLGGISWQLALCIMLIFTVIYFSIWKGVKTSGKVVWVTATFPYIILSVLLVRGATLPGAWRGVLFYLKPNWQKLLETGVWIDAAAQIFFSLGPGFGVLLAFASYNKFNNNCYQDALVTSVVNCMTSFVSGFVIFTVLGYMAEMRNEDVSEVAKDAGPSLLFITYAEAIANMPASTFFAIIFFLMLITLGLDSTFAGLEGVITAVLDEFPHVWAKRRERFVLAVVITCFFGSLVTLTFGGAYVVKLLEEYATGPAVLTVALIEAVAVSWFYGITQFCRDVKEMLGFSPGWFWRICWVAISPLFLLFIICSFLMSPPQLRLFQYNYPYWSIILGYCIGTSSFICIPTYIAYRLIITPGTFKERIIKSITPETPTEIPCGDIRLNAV
Procedure, shortened: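 Membranes (30–70 µg protein) from HEK-293 cells stably expressing hSERT, grown in DMEM/10% FBS/Geneticin. Incubated 2 h at room temperature with [3H]citalopram in 53 mM Tris, 126 mM NaCl, 5.3 mM KCl, pH 7.9. Competitor: 12 concentrations, 10^-13 to 10^-5 M, in triplicate. Rapid filtration on GF/B with cold buffer washes; Ki averaged from ≥2 separate assays.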

[6] = biological target: Sodium-dependent noradrenaline transporter (Homo sapiens, UniProt P23975); assay: Displacement of [3H]nisoxetine from human NET t expressed in HEK293 cells; format: cell-based
Sequence of Sodium-dependent noradrenaline transporter (P23975 whole entry): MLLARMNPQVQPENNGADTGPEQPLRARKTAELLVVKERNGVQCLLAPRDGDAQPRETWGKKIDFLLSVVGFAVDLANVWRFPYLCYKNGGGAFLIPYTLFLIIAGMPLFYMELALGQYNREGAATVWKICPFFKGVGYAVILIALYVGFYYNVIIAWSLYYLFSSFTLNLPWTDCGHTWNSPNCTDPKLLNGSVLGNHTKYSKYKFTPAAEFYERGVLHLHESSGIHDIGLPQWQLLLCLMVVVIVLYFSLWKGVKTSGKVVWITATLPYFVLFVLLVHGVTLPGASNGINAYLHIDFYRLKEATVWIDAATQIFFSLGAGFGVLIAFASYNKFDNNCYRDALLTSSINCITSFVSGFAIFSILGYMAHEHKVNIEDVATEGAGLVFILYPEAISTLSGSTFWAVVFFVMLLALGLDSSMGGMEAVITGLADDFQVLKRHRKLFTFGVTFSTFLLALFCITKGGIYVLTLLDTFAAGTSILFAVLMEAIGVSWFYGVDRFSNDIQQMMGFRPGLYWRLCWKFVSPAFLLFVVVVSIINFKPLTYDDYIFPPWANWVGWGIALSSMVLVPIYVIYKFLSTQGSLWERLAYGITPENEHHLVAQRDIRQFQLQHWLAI
Procedure, shortened: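 Membranes (30–70 µg protein) from HEK-293 cells stably expressing hNET. Equilibrium with [3H]nisoxetine for 4 h at 4 °C in 53 mM Tris, 320 mM NaCl, 5.3 mM KCl, pH 7.4 at 4 °C. Competitor: 12 concentrations, 10^-13 to 10^-5 M, in triplicate. Ended by vacuum filtration through PEI-presoaked GF/B filters; Ki averaged from at least two assays, each in duplicate.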

[7] = tested on: Medulla; assay: Drug uptake in cynomolgus monkey medulla after 85 mins; format: ADME, tissue-based, Macaca fascicularis, Medulla of organ; settings: in vivo
Procedure, shortened: (§2)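 Baseline microPET (Concorde P4) scans in one anesthetized adult male cynomolgus monkey (7.50–8.35 kg) after i.v. radiotracer. Attenuation correction used a 68Ge transmission scan; OSEM reconstruction, 3 mm resolution. Value is the region-of-interest to cerebellum activity ratio at 85 min post-injection.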

[8] = tested on: Occipital cortex; assay: Drug uptake in cynomolgus monkey occipital cortex after 85 mins; format: ADME, tissue-based, Macaca fascicularis; settings: in vivo; procedure, shortened: as §2
[9] = tested on: Frontal cortex; assay: Drug uptake in cynomolgus monkey frontal cortex in presence of citalopram after 115 mins; format: ADME, tissue-based, Macaca fascicularis; settings: in vivo
Procedure, shortened: (§3)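 Chase microPET scans in the same male cynomolgus monkey after i.v. 11C radiotracer (6.90–18.10 mCi). R,S-citalopram·HBr, 1.5 mg/kg, was given i.v. as a 30 s bolus at 45 min (ratios at 45 and 85 min) or 60 min (ratios at 55 and 115 min) post-tracer. Value is the region-to-cerebellum activity ratio before and after citalopram.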

[10] = tested on: Medulla; assay: Drug uptake in cynomolgus monkey medulla in presence of citalopram after 115 mins; format: ADME, tissue-based, Macaca fascicularis, Medulla of organ; settings: in vivo; procedure, shortened: as §3
[11] = tested on: Midbrain; assay: Drug uptake in cynomolgus monkey midbrain after 85 mins; format: ADME, tissue-based, Macaca fascicularis; settings: in vivo; procedure, shortened: as §2
[12] = tested on: Thalamus; assay: Drug uptake in cynomolgus monkey thalamus after 55 mins; format: ADME, tissue-based, Macaca fascicularis; settings: in vivo; procedure, shortened: as §3
[13] = tested on: Caudate; assay: Drug uptake in cynomolgus monkey caudate after 85 mins; format: ADME, tissue-based, Macaca fascicularis, Caudate nucleus; settings: in vivo; procedure, shortened: as §2
[14] = tested on: Medulla; assay: Drug uptake in cynomolgus monkey medulla after 55 mins; format: ADME, tissue-based, Macaca fascicularis, Medulla of organ; settings: in vivo; procedure, shortened: as §3
[15] = tested on: Occipital cortex; assay: Drug uptake in cynomolgus monkey occipital cortex after 55 mins; format: ADME, tissue-based, Macaca fascicularis; settings: in vivo; procedure, shortened: as §3
[16] = tested on: Midbrain; assay: Drug uptake in cynomolgus monkey midbrain after 55 mins; format: ADME, tissue-based, Macaca fascicularis; settings: in vivo; procedure, shortened: as §3
[17] = tested on: Pons; assay: Drug uptake in cynomolgus monkey pons after 85 mins; format: ADME, tissue-based, Macaca fascicularis; settings: in vivo; procedure, shortened: as §2
[18] = tested on: Frontal cortex; assay: Drug uptake in cynomolgus monkey frontal cortex after 55 mins; format: ADME, tissue-based, Macaca fascicularis; settings: in vivo; procedure, shortened: as §3
[19] = tested on: Thalamus; assay: Drug uptake in cynomolgus monkey thalamus after 85 mins; format: ADME, tissue-based, Macaca fascicularis; settings: in vivo; procedure, shortened: as §2
[20] = tested on: Occipital cortex; assay: Drug uptake in cynomolgus monkey occipital cortex in presence of citalopram after 115 mins; format: ADME, tissue-based, Macaca fascicularis; settings: in vivo; procedure, shortened: as §3
[21] = tested on: Putamen; assay: Drug uptake in cynomolgus monkey putamen after 85 mins; format: ADME, tissue-based, Macaca fascicularis; settings: in vivo; procedure, shortened: as §2
[22] = tested on: Caudate; assay: Drug uptake in cynomolgus monkey caudate in presence of citalopram after 115 mins; format: ADME, tissue-based, Macaca fascicularis, Caudate nucleus; settings: in vivo; procedure, shortened: as §3
[23] = tested on: Frontal cortex; assay: Drug uptake in cynomolgus monkey frontal cortex after 85 mins; format: ADME, tissue-based, Macaca fascicularis; settings: in vivo; procedure, shortened: as §2
[24] = tested on: Putamen; assay: Drug uptake in cynomolgus monkey putamen in presence of citalopram after 115 mins; format: ADME, tissue-based, Macaca fascicularis; settings: in vivo; procedure, shortened: as §3
[25] = tested on: Thalamus; assay: Drug uptake in cynomolgus monkey thalamus in presence of citalopram after 115 mins; format: ADME, tissue-based, Macaca fascicularis; settings: in vivo; procedure, shortened: as §3
[26] = tested on: Pons; assay: Drug uptake in cynomolgus monkey pons in presence of citalopram after 115 mins; format: ADME, tissue-based, Macaca fascicularis; settings: in vivo; procedure, shortened: as §3
[27] = tested on: Pons; assay: Drug uptake in cynomolgus monkey pons after 55 mins; format: ADME, tissue-based, Macaca fascicularis; settings: in vivo; procedure, shortened: as §3
[28] = tested on: Putamen; assay: Drug uptake in cynomolgus monkey putamen after 55 mins; format: ADME, tissue-based, Macaca fascicularis; settings: in vivo; procedure, shortened: as §3
[29] = tested on: Midbrain; assay: Drug uptake in cynomolgus monkey midbrain in presence of citalopram after 115 mins; format: ADME, tissue-based, Macaca fascicularis; settings: in vivo; procedure, shortened: as §3
[30] = tested on: Caudate; assay: Drug uptake in cynomolgus monkey caudate after 55 mins; format: ADME, tissue-based, Macaca fascicularis, Caudate nucleus; settings: in vivo; procedure, shortened: as §3
[31] = tested on: Frontal cortex; assay: Drug uptake in cynomolgus monkey frontal cortex in presence of citalopram after 85 mins; format: ADME, tissue-based, Macaca fascicularis; settings: in vivo; procedure, shortened: as §3
[32] = tested on: Occipital cortex; assay: Drug uptake in cynomolgus monkey occipital cortex in presence of citalopram after 85 mins; format: ADME, tissue-based, Macaca fascicularis; settings: in vivo; procedure, shortened: as §3
[33] = tested on: Occipital cortex; assay: Drug uptake in cynomolgus monkey occipital cortex after 45 mins; format: ADME, tissue-based, Macaca fascicularis; settings: in vivo, 0.75 h; procedure, shortened: as §3
[34] = tested on: Pons; assay: Drug uptake in cynomolgus monkey pons in presence of citalopram after 85 mins; format: ADME, tissue-based, Macaca fascicularis; settings: in vivo; procedure, shortened: as §3
[35] = tested on: Medulla; assay: Drug uptake in cynomolgus monkey medulla after 45 mins; format: ADME, tissue-based, Macaca fascicularis, Medulla of organ; settings: in vivo, 0.75 h; procedure, shortened: as §3
[36] = tested on: Thalamus; assay: Drug uptake in cynomolgus monkey thalamus after 45 mins; format: ADME, tissue-based, Macaca fascicularis; settings: in vivo, 0.75 h; procedure, shortened: as §3
[37] = tested on: Medulla; assay: Drug uptake in cynomolgus monkey medulla in presence of citalopram after 85 mins; format: ADME, tissue-based, Macaca fascicularis, Medulla of organ; settings: in vivo; procedure, shortened: as §3
[38] = tested on: Putamen; assay: Drug uptake in cynomolgus monkey putamen in presence of citalopram after 85 mins; format: ADME, tissue-based, Macaca fascicularis; settings: in vivo; procedure, shortened: as §3
[39] = tested on: Caudate; assay: Drug uptake in cynomolgus monkey caudate after 45 mins; format: ADME, tissue-based, Macaca fascicularis, Caudate nucleus; settings: in vivo, 0.75 h; procedure, shortened: as §3
[40] = tested on: Thalamus; assay: Drug uptake in cynomolgus monkey thalamus in presence of citalopram after 85 mins; format: ADME, tissue-based, Macaca fascicularis; settings: in vivo; procedure, shortened: as §3
[41] = tested on: Midbrain; assay: Drug uptake in cynomolgus monkey midbrain in presence of citalopram after 85 mins; format: ADME, tissue-based, Macaca fascicularis; settings: in vivo; procedure, shortened: as §3
[42] = tested on: Putamen; assay: Drug uptake in cynomolgus monkey putamen after 45 mins; format: ADME, tissue-based, Macaca fascicularis; settings: in vivo, 0.75 h; procedure, shortened: as §3
[43] = tested on: Frontal cortex; assay: Drug uptake in cynomolgus monkey frontal cortex after 45 mins; format: ADME, tissue-based, Macaca fascicularis; settings: in vivo, 0.75 h; procedure, shortened: as §3
[44] = tested on: Midbrain; assay: Drug uptake in cynomolgus monkey midbrain after 45 mins; format: ADME, tissue-based, Macaca fascicularis; settings: in vivo, 0.75 h; procedure, shortened: as §3
[45] = tested on: Pons; assay: Drug uptake in cynomolgus monkey pons after 45 mins; format: ADME, tissue-based, Macaca fascicularis; settings: in vivo, 0.75 h; procedure, shortened: as §3
[46] = tested on: Caudate; assay: Drug uptake in cynomolgus monkey caudate in presence of citalopram after 85 mins; format: ADME, tissue-based, Macaca fascicularis, Caudate nucleus; settings: in vivo; procedure, shortened: as §3

Sequence of Sodium-dependent dopamine transporter (Q01959 whole entry): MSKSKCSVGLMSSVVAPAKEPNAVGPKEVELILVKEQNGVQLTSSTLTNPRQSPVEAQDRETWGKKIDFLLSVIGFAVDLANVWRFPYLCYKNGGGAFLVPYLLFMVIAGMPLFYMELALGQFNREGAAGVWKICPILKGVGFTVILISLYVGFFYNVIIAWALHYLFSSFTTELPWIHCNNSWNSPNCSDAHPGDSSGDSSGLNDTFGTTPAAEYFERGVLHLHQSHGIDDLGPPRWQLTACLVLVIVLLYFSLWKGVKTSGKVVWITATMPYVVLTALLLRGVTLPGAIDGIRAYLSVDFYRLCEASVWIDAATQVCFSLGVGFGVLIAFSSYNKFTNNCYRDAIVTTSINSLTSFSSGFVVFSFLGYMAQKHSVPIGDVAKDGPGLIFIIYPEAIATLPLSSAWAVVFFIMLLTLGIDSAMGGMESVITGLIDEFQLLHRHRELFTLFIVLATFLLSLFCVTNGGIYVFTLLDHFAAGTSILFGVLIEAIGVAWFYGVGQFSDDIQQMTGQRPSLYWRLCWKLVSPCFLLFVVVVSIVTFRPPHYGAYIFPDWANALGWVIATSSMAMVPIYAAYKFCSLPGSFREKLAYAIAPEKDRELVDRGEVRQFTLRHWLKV

SMILES: CN(C)Cc1cc(Br)ccc1Sc1ccc(CO)cc1N
Ki [1]: 221 nM
Ki [5]: 0.29 nM
Ratio Ki [2]: 762
Ratio Ki [4]: > 2000
Ki [6]: 725 nM

SMILES: CN([11CH3])Cc1cc(I)ccc1Sc1ccc(CO)cc1N
Ratio [7]: 2.4
Ratio [8]: 1.2
Ratio [9]: 1
Ratio [10]: 1.6
Ratio [11]: 3
Ratio [12]: 2
Ratio [13]: 1.8
Ratio [14]: 2.5
Ratio [15]: 1.2
Ratio [16]: 2.4
Ratio [17]: 1.65
Ratio [18]: 1
Ratio [19]: 2.06
Ratio [20]: 1.1
Ratio [21]: 2.3
Ratio [22]: 1.3
Ratio [23]: 1.09
Ratio [24]: 1.4
Ratio [25]: 1.63
Ratio [26]: 1.5
logD [3]: 1.82
Ratio [27]: 1.9
Ratio [28]: 1.9
Ratio [29]: 1.7
Ratio [30]: 1.8

SMILES: CN(C)Cc1cc(F)ccc1Sc1ccc(CO)cc1N
Ki [1]: > 2000 nM
Ki [5]: 1.26 nM
Ratio Ki [2]: > 1000
Ratio Ki [4]: 490
Ki [6]: 618 nM

Results, then the compound that gave them:

Ki [1]: > 1000 nM
Ratio Ki [2]: > 1000
logD [3]: 1.6
Ratio Ki [4]: 532
SMILES: CN(C)Cc1ccccc1Sc1ccc(CO)cc1N

Ki [1]: > 2000 nM
Ki [5]: 0.31 nM
Ratio Ki [2]: > 1000
Ratio Ki [4]: > 1000
Ki [6]: 467 nM
SMILES: CN(C)Cc1cc(I)ccc1Sc1ccc(CO)cc1N

Ratio [7]: 2.6
Ratio [8]: 1.34
Ratio [9]: 1
Ratio [10]: 1.1
Ratio [11]: 3.24
Ratio [12]: 1.8
Ratio [13]: 1.7
Ratio [14]: 2.3
Ratio [15]: 1.35
Ratio [16]: 2.4
Ratio [17]: 2.8
Ratio [18]: 1
Ratio [19]: 2.3
Ratio [20]: 1.1
Ratio [21]: 2.4
Ratio [22]: 1
Ratio [23]: 1.06
Ratio [24]: 1.2
Ratio [25]: 1.4
Ratio [26]: 1.23
logD [3]: 2.63
Ratio [27]: 2
Ratio [28]: 1.6
Ratio [29]: 1.2
Ratio [30]: 1.4
SMILES: CN([11CH3])Cc1cc(Br)ccc1Sc1ccc(CO)cc1N

Ratio [31]: 1
Ratio [7]: 2.1
Ratio [32]: 1.04
Ratio [11]: 3.4
Ratio [33]: 1.3
Ratio [34]: 1.4
Ratio [35]: 2
Ratio [17]: 2.8
Ratio [19]: 2.3
Ratio [36]: 1.9
Ratio [23]: 1.04
Ratio [37]: 1.1
Ratio [38]: 1.2
Ratio [39]: 1.6
logD [3]: 2.06
Ratio [40]: 1.3
Ratio [41]: 1.2
Ratio [42]: 1.8
Ratio [43]: 1.06
Ratio [44]: 2.3
Ratio [45]: 2
Ratio [46]: 1.06
SMILES: CN([11CH3])Cc1cc(F)ccc1Sc1ccc(CO)cc1N
